# Screening data (PubChem)
# This is a sample that favours compounds with a hit; in the whole collection about 4.5% have one here.
# CHO parental Ca = counter-screen: ATP calcium response change in parental CHO cells | parental CHO-K1, ATP-induced calcium, Fluo-8 fluorescence | inhibition, % at 5.6 µM | 330,000 tested, 0.63% active;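 active means inhibition above that plate's mean sample inhibition plus 3 SD, cut at about 26% in these data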;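 further: 0% = ATP-challenged DMSO wells and 100% = DMSO wells without ATP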
#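 test system = CHO parental line | reagent = ATP stimulus | measured by = intracellular calcium via Fluo-8 no-wash fluorescent dye | control set = ATP and no-ATP DMSO wells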
# OX1R antag-1 = human HCRTR1 antagonism; inhibition, % at 5 µM; O43613; 330,000 tested, 0.43% active; CHO/OX1R cells, Fluo-8 calcium fluorescence, orexin A;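 active means inhibition above its plate's threshold, mean inhibition of all tested compounds on the plate plus 3 SD, cut at about 37% in these data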;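 further: 0% = orexin A challenge wells and 100% = SB-334867-A antagonist wells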
# Target sequence (O43613 whole entry, looked up): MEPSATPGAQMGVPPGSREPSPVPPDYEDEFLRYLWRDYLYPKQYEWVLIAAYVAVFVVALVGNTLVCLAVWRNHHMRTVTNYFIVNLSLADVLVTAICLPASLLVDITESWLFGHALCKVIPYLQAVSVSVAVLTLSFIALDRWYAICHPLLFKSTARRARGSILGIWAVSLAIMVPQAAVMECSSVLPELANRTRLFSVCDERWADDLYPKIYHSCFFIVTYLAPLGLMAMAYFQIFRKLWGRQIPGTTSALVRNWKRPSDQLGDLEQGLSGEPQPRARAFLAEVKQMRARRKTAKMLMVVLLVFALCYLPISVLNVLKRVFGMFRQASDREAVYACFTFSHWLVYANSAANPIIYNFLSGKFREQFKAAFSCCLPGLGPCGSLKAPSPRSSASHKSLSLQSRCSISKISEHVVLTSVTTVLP
# TAAR1 antag = human TAAR1 antagonism; Q96RJ0; CHO RD-HGA16 TAAR1, Fluo-8 calcium fluorescence, antagonist; 360,000 tested, 1.5% active; inhibition, % at 3 µM;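 active means inhibition above a per-plate cutoff, the mean inhibition of test compounds on that plate plus 3 SD, cut at about 49% in these data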;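 further: 0% = DMSO plus EC80 beta-PEA response and 100% = DMSO alone without agonist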
#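 Assay system: CHO-derived RD-HGA16 cells stably expressing human TAAR1 plus Gα16. Timing: 140 s kinetic read after compound, 140 s after agonist. Technique: kinetic Fluo-8 calcium fluorescence measurement. Measure: % inhibition of agonist calcium response.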
# TAAR1 agonist = human TAAR1 agonism. CHO RD-HGA16 TAAR1, Fluo-8 calcium fluorescence; vehicle wells 0%, saturating PEA agonist 100%. activation, % at 3 µM. 360,000 tested, 0.99% active. AID 624467;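 active means activation above the mean activation of all test compounds in the run plus 3 SD, cut at about 38% in these data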
#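 Assay system – CHO-derived RD-HGA16 cells with stable Gα16 and human TAAR1 · Compound dosing – one-point dosing at 3 µM (nominal) · Incubation – 17-24 h seeding, 75 min 37 °C dye, 30 min RT · Measured by – kinetic Fluo-8 calcium fluorescence · Control set – DMSO vehicle as 0%, PEA at EC100 as 100% · Repeats – single well for each compound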
# GPR7 antag = antagonists of human GPR7 (neuropeptides B/W receptor 1). 290,000 tested, 1.1% active. GPR7-expressing cells, fluorescence antagonist assay. inhibition, % at 4.4 µM. P48145; in the data active means inhibition above about 16%, passing the limit was not always enough;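 further: cells stimulated with the agonist NPW; 0% = agonist with vehicle and 100% = vehicle without agonist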
# OX1R antag-2 = blocks the human orexin 1 receptor | O43613 | OX1R-expressing cells, FRET antagonist read-out | inhibition, % at 6.6 µM | 330,000 tested, 1.8% active | AID 485270; in the data active means inhibition mostly above about 38%, no sharp cut-off; inactive means mostly below about 40%;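 further: 0% = agonist challenge alone and 100% = reference antagonist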
# OX1R HTRF confirm = confirmation of human orexin 1 receptor antagonists, HTRF format; 1,800 tested, 49% active; inhibition, % at 6.6 µM; OX1R-expressing cells, HTRF antagonist assay; shares compounds with OX1R antag-2; in the data active means inhibition above about 55%;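 further: CHO cells expressing OX1R stimulated with orexin A at about EC80; 0% = agonist challenge alone and 100% = reference antagonist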
# CHO-K1 HTRF = counter-screen: parental CHO-K1 HTRF response; shares compounds with OX1R antag-2; parental CHO-K1 cells, HTRF counterscreen; inhibition, % at 6.6 µM; 1,800 tested, 48% active; AID 493232; in the data active means inhibition above about 17%;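 further: 0% = agonist challenge with vehicle and 100% = vehicle alone without agonist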
# * hit, by the source's call; · = not tested or not shown.
SMILES,CHO parental Ca,OX1R antag-1,TAAR1 antag,TAAR1 agonist,GPR7 antag,OX1R antag-2,OX1R HTRF confirm,CHO-K1 HTRF
CC(=O)Nc1nc(-c2ccc([N+](=O)[O-])cc2)cs1,2,0,-12,5,-4,23,·,·
CCS(=O)(=O)N1CCN(c2ccccc2F)CC1,-9,-5,5,2,-8,3,·,·
CC1(Cc2ccc(C(F)(F)F)o2)C(=O)Nc2cc(-c3ccc(F)cc3F)ccc21 (stereo not drawn),·,·,-2,19,·,·,·,·
CCCCCCc1ccc(-c2ccc(C#N)cc2)cc1,·,·,-18,1,·,·,·,·
CCCCCCCCN1C(=O)N(Cc2ccc(OC)cc2)S(=O)(=O)c2ccc(F)cc21,·,·,6,2,·,·,·,·
C[C@@H]1CN([C@H](C)CO)C(=O)CCCn2nncc2CO[C@@H]1CN(C)C(=O)Nc1ccccc1,·,·,7,1,·,·,·,·
COC(=O)Cn1c2ccccc2c2nc3ccccc3nc21,·,·,-22,7,-17,·,·,·
Nc1cc(Nc2ccccc2)c2nonc2c1[N+](=O)[O-],10,-11,-26,1,3,34,·,·
COCC(=O)OCC(=O)Nc1ccc(Cl)cc1[N+](=O)[O-],-3,4,2,-1,-2,99*,28,50*
CC(=O)Nc1ccc(NC(=O)C2CCCN2S(=O)(=O)c2cccc3nsnc23)cc1 (stereo not drawn),5,-12,1,0,-12,80*,62*,36*
Cc1cccn2c(=O)c3cc(C#N)c(=NC(=O)c4ccccc4)n(Cc4ccco4)c3nc12,-10,-18,1,0,·,88*,52,41*
COCCCNC(=O)C[C@H]1C[C@@]2(C(=O)OC)C(=C[C@H](C3CCCC3)O[C@@H]2C)N(Cc2ccccc2)C1=O,·,·,-30,0,·,·,·,·
Cc1nc(C)c(C(=O)OCC(=O)NCc2ccccc2)s1,2,-1,10,18,·,7,·,·
CC(=O)c1ccc(S(=O)(=O)N2CCN(c3ccnc4cc(Cl)ccc34)CC2)cc1,·,·,47,3,·,·,·,·
CCn1c(O)c(/C=C2\C=Nc3ccccc32)sc1=O,-20,16,21,2,-9,86*,86*,6
CN(C)c1ccc(N=Nc2ccc3ncccc3c2)cc1,·,·,19,2,·,·,·,·
O=C(O)c1cccc2c1C(=O)c1ccccc1C2=O,-5,-8,0,1,11,85*,64*,110*
O=C(CN1CCOCC1)Nc1cc([N+](=O)[O-])ccc1Cl,-4,-5,-15,10,-10,79*,31,35*
CCCc1cc(=O)[nH]c(SCC(=O)N2CCOCC2)n1,7,2,-16,0,-9,17,·,·
CCCCN(CC)CCCNC(=O)c1cc2cc3ccc(OC)cc3nc2o1,-25,-20,-1,12,-8,104*,45,49*
Nc1nc2c(ncn2[C@@H]2O[C@H](C(=O)N[C@@H](Cc3ccccc3)C(=O)NCc3ccc4c(c3)OCO4)[C@@H](O)[C@H]2O)c(=O)[nH]1,·,·,-5,0,·,·,·,·
Cc1ccccc1Nc1cc(C(=O)NCc2ccco2)c2ccccc2n1,-17,7,30,10,-12,83*,50,3
COc1ccc(-c2cnc3nc[nH]c(=O)c3n2)cc1,8,2,-2,5,-13,197*,56*,90*
CCc1ccc(OCCCC(=O)NCc2ccco2)cc1,-8,-16,-17,-1,0,8,·,·
